Eleven compounds from ChEMBL document CHEMBL1124068, “5-Methyl-2-pyrrolidone analogues of oxotremorine as selective muscarinic agonists” (J Med Chem, 1988) can be followed below.

The species entered for series [1] is Cavia porcellus. In words: Concentration that elicits 50% of its own maximum contractile response in guinea pig ileum. It is filed as functional. An outline of the steps: (§1)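 Isolated guinea pig ileum in Tyrode solution (pH 7.4) with 0.3 mM hexamethonium, 37 °C; isotonic contractions at 1 g tension. Cumulative agonist concentration-response curves, concentration raised stepwise by factor 2.15; maxima expressed relative to carbachol.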

The species entered for series [2] is Cavia porcellus. In words: Equilibrium dissociation constant receptor complex, measured in guinea pig ileum. Format: functional.
The species named for series [3] is Cavia porcellus. The experiment in a line: Equilibrium dissociation constant receptor complex, measured in guinea pig urinary bladder. Format: functional.
The species named for series [4] is Cavia porcellus. In words: Efficacy relative to that of carbachol. It is filed as functional.
Series [5] is filed under the species Cavia porcellus. In words: Maximum contractile response relative to that elicited by carbachol was measured in guinea pig ileum. It is filed as functional. The gist of the method: as §1
The species entered for series [6] is Cavia porcellus. In words: Maximum contractile response relative to that elicited by carbachol was measured in guinea pig urinary bladder. It is filed as functional. An outline of the steps:
(§2)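 Guinea pig bladder strips in Krebs-Henseleit solution (pH 7.4) with 0.3 mM hexamethonium, 37 °C; isotonic recording at 1 g tension; cumulative agonist additions increased by factor 3.16; responses referenced to carbachol.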

Series [7] relates to Mus musculus. In words: Muscarinic activity administered intraperitoneally to mice, expressed as salivation. To be noted: ip. It is filed as functional. The gist of the method: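 Male Swiss-Webster mice (24-32 g) dosed ip at 20.5 ± 1.0 °C; salivation judged by pressing mouth onto absorbent tissue; threshold dose estimated by up-and-down method.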
Series [8] concerns Mus musculus. The experiment in a line: Tremorolytic activity administered intraperitoneally to mice. It is filed as functional. To be noted: ip. The gist of the method: (§3)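 Antagonists given ip to groups of six or more male Swiss-Webster mice (24-32 g), six untreated controls; 20 min later iv oxotremorine ED50 for grade 2 intermittent spontaneous tremor found by up-and-down method. Dose doubling oxotremorine ED50 derived by linear regression; values are means ± standard errors.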

Series [9] has as its system Mus musculus. In words: Central muscarinic activity administered intraperitoneally to mice, expressed as analgesia. It is filed as functional. To be noted: ip. An outline of the steps: (§4)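 Male Swiss-Webster mice (24-32 g), ip, 20.5 ± 1.0 °C; tail-flick test, 15 s cut-off, groups of ten at three to four dose levels. Reaction time above control mean plus 3 SD counted as increased; ED50 by probit analysis.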

For series [10], the system named is Mus musculus. The experiment in a line: Central muscarinic activity administered intraperitoneally to mice, expressed as hypothermia. Format: functional. To be noted: ip. An outline of the steps: (§5)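 Rectal temperature (probe ~25 mm) in male Swiss-Webster mice (24-32 g) after ip dosing at 20.5 ± 1.0 °C; six mice per dose, five to six doses, readings every 20 min for 3 h. Maximal fall from pretreatment used; ED50 from logistic fit.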

Series [11] can be described thus: Acute toxicity administered intraperitoneally to mice. It is filed as organism-based. The note with it: mouse, in vivo, ip.
Series [12] is filed under the species Cavia porcellus. In words: Concentration that elicits 50% of its own maximum contractile response in guinea pig urinary bladder. Format: functional. An outline of the steps: as §2
The species named for series [13] is Cavia porcellus. In words: Efficacy relative to that of carbachol (guinea pig urinary bladder). It is filed as functional.
Series [14] concerns Mus musculus. In words: Central muscarinic activity administered intraperitoneally to mice, expressed as analgesia; d = no effect was observed. Format: functional, organism-based. An outline of the steps:
as §4

Series [15] deals with Mus musculus. In words: Central muscarinic activity administered intraperitoneally to mice, expressed as hypothermia; d = no effect was observed. It is filed as functional, organism-based. An outline of the steps:
as §5

Series [16] relates to Mus musculus. In words: Tremorolytic activity administered intraperitoneally to mice; c = no significant blockade was observed. Format: functional, organism-based. An outline of the steps:
as §3

Activity calls are given as the source filed them.

`CC(=O)N(C)C(C)C#CCN1CCCC1` (centres undefined): the EC50 – broadly, the concentration needed to bring the measured effect to its halfway point – in the series listed under Cavia porcellus [1] turned out to be 0.19 µM. The results for the dissociation constant (Kd) in the series filed under Cavia porcellus [2] and in the series filed under Cavia porcellus [3] were 0.24 µM and 0.14 µM, respectively. Moreover, the Relative efficacy in the series filed under Cavia porcellus [4] amounted to 0.012. Besides, the results for the Emax in the series filed under Cavia porcellus [5] and in the series listed under Cavia porcellus [6] were 82.6 and below 5, respectively. The median effective dose (ED50) (commonly the dose that gives a 50% effect, or the effect in half of the subjects) in the series with Mus musculus [7] came to 0.65 µmol/kg; in the series on Mus musculus [8], 0.63 µmol/kg; with Mus musculus [9], 0.37 µmol/kg; with Mus musculus [10], 0.75 µmol/kg. Moreover, in [11], the LD50 (usually the dose expected to kill half of the subjects tested) worked out at 665 µmol/kg.

`CN1[C@@H]2CC[C@H]1C[C@@H](OC(=O)C(CO)c1ccccc1)C2` (some centres undefined) [ATROPINE] yielded a median effective dose (ED50) with Mus musculus [8] of 0.57 µmol/kg.

Consider `CC1CCC(=O)N1CC#CCN(C)C` (centres undefined), for which the EC50 amounted to 0.91 µM in the series filed under Cavia porcellus [1] and 15 µM in the series listed under Cavia porcellus [12]. Moreover, the Kd (as a rule, a measure of binding affinity in units of concentration) in the series filed under Cavia porcellus [2] amounted to 4.3 µM; in the series listed under Cavia porcellus [3] it was 11.8 µM. Further, the results for the Relative efficacy in the series filed under Cavia porcellus [4] and in the series filed under Cavia porcellus [13] were 0.04 and 0.064, respectively. The results for the Emax in the series listed under Cavia porcellus [5] and in the series listed under Cavia porcellus [6] were 102 and 58.1, respectively. Moreover, the ED50 came out at 4 µmol/kg in the series with Mus musculus [7], 22.8 µmol/kg in the series on Mus musculus [8], 1.5 µmol/kg in the series with Mus musculus [9] and 13.1 µmol/kg with Mus musculus [10]. In addition, in series [11], the median lethal dose (LD50) is 402 µmol/kg.

As to `CC1CCC(=O)N1CC#CC[N+](C)(C)C.[I-]` (centres undefined), the EC50 stood at 0.18 µM in the series filed under Cavia porcellus [1] and 2 µM in the series listed under Cavia porcellus [12]. For the same compound, the values for the dissociation constant (Kd) in the series filed under Cavia porcellus [2] and in the series listed under Cavia porcellus [3] were 1.7 µM and 2.8 µM, respectively. Moreover, the Relative efficacy in the series filed under Cavia porcellus [4] is 0.057; in the series listed under Cavia porcellus [13], 0.062. The Emax in the series listed under Cavia porcellus [5] came out at 100; in the series listed under Cavia porcellus [6], 71.4. This compound displayed a 50% effective dose (ED50) in the series on Mus musculus [7] of 12 µmol/kg. For the same compound, the ED50 result in the series with Mus musculus [14], with Mus musculus [15] and in the series on Mus musculus [16] was “inactive” each time. In series [11], this compound registered an LD50 of 33.6 µmol/kg.

Regarding `CC1CCC(=O)N1CC#CCN1CCCC1` (centres undefined), the median effective dose (ED50) in the series with Mus musculus [8] is 0.36 µmol/kg. The 50% lethal dose (LD50) in series [11] stood at 107 µmol/kg.

Regarding `O=C1CCCN1CC#CCN1CCCC1` [OXOTREMORINE], the ED50 in the series with Mus musculus [7] worked out at 0.29 µmol/kg; in the series on Mus musculus [9], 0.05 µmol/kg; with Mus musculus [10] it was 0.22 µmol/kg.

For the compound `CC1CCC(=O)N1CC#CCN1CCC1` (centres undefined), the 50% effective concentration (EC50) is 0.23 µM in the series filed under Cavia porcellus [1] and 4.6 µM in the series filed under Cavia porcellus [12]. Further, the dissociation constant (Kd) in the series filed under Cavia porcellus [2] is 0.52 µM; in the series filed under Cavia porcellus [3], 0.58 µM. Moreover, the Relative efficacy in the series listed under Cavia porcellus [4] came out at 0.02; in the series filed under Cavia porcellus [13] it was 0.022. Besides, the Emax in the series filed under Cavia porcellus [5] came out at 90; in the series filed under Cavia porcellus [6], 21.4. Moreover, the ED50 was 1.3 µmol/kg in the series on Mus musculus [7], 4.6 µmol/kg in the series with Mus musculus [8], 0.71 µmol/kg with Mus musculus [9] and 4.9 µmol/kg in the series on Mus musculus [10]. In [11], the 50% lethal dose (LD50) turned out to be 192 µmol/kg.

On to `CCN(CC)CC#CCN1C(=O)CCC1C` (centres undefined), for which the Kd in the series listed under Cavia porcellus [2] is 1.1 µM; in the series filed under Cavia porcellus [3], 2.1 µM. In addition, the Emax in the series filed under Cavia porcellus [5] and in the series listed under Cavia porcellus [6] was 0 in each case. In the series with Mus musculus [8], this compound returned an ED50 of 5.1 µmol/kg. In series [11], the 50% lethal dose (LD50) stood at 720 µmol/kg.

With `CCN(C)CC#CCN1C(=O)CCC1C` (centres undefined), the values for the equilibrium dissociation constant (Kd) in the series filed under Cavia porcellus [2] and in the series filed under Cavia porcellus [3] were 1.8 µM and 2.5 µM, respectively. Also, the Emax in the series filed under Cavia porcellus [5] and in the series filed under Cavia porcellus [6] was 0 throughout. In the series with Mus musculus [8], this compound had an ED50 of 6.7 µmol/kg. In series [11], this compound gave a 50% lethal dose (LD50) of 636 µmol/kg.

Turning to `CC[N+](C)(C)CC#CCN1C(=O)CCC1C.[I-]` (centres undefined), the midpoint of the response in the series listed under Cavia porcellus [1], the EC50, lay at 3.2 µM. Moreover, the dissociation constant Kd stood at 4.9 µM in the series listed under Cavia porcellus [2] and 3.5 µM in the series listed under Cavia porcellus [3]. In the series filed under Cavia porcellus [4], this compound displayed a Relative efficacy of 0.0036. The Emax in the series filed under Cavia porcellus [5] came to 28.7; in the series listed under Cavia porcellus [6] it was 0. For the same compound, the LD50 in series [11] stood at 176 µmol/kg. Moreover, the ED50 result with Mus musculus [16] is “No significant blockade”.

`C[N+](C)(C)CCOC(N)=O.[Cl-]` [CARBACHOL]: the EC50 in the series filed under Cavia porcellus [1] was 0.11 µM; in the series filed under Cavia porcellus [12], 0.9 µM. The figures for the Kd in the series listed under Cavia porcellus [2] and in the series listed under Cavia porcellus [3] were 14.1 µM and 17 µM, respectively. In addition, the Relative efficacy in the series listed under Cavia porcellus [4] and in the series filed under Cavia porcellus [13] was 1 each time. The Emax in the series filed under Cavia porcellus [5] and in the series filed under Cavia porcellus [6] was 100 throughout.
